Consider 5 molecules from ChEMBL document CHEMBL2177095, “Discovery of selective and potent inhibitors of gram-positive bacterial thymidylate kinase (TMK)” (J Med Chem, 2012).

The subject of series [1] is Staphylococcus aureus. In words: Antimicrobial activity against Staphylococcus aureus infected in mouse thigh infection model assessed as compound dose causing microbial infection stasis administered as single dose. Format: functional, Thigh muscle.
Series [2] is described as follows: Toxicity against human A549 cells. The class given is cell-based. The settings on record: read-out: MIC.
For a further series, the target named is T1, Thymidylate kinase (Homo sapiens, UniProt P23919).
T1 sequence (P23919 whole entry): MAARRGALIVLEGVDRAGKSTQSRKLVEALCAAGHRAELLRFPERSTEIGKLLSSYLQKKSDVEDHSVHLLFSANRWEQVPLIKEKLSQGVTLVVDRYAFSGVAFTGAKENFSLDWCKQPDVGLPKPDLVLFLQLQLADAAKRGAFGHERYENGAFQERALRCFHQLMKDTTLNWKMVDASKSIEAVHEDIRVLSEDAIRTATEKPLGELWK
As to the kind of experiment: Inhibition of human thymidylate kinase assessed as effect on ATP production by Escherichia coli DdlA and Malachite green reagent based assay.

A short description of series [3]: Inhibition of Streptococcus pneumoniae thymidylate kinase assessed as effect on conversion of dTDP to dTMP by luciferin/luciferase reporter gene based assay.
Series [4] is described as follows: Toxicity in Staphylococcus aureus infected mouse thigh infection model assessed as incidence of adverse events. The class given is organism-based, Thigh muscle. The following applies: in vivo.
The test system of series [5] is Staphylococcus aureus. In words: Antimicrobial activity against methicillin and quinolone-resistant Staphylococcus aureus by broth microdilution method. The class given is functional. Put shortly:
(§1)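 MICs were determined against bacterial strains from the AstraZeneca collection. For S. aureus, MSQS means methicillin- and quinolone-sensitive, and MRQR means methicillin- and quinolone-resistant.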
On the technique in general: In broth dilution the organism is exposed to a series of concentrations in liquid medium.

Series [6] relates to Staphylococcus epidermidis. As to the kind of experiment: Antimicrobial activity against Staphylococcus epidermidis by broth microdilution method. Format: functional. In a few lines: (§2)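 Test organisms were strains from the AstraZeneca collection.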
The test system of the next series is Enterococcus faecalis. In words: Antimicrobial activity against vancomycin-resistant Enterococcus faecalis by broth microdilution method. Format: functional. Put shortly: as §1
Series [7] deals with Staphylococcus aureus. In words: Antimicrobial activity against methicillin and quinolone-sensitive Staphylococcus aureus by broth microdilution method. The class given is functional. Put shortly:
as §1

Series [8] can be described thus: Inhibition of Staphylococcus aureus thymidylate kinase assessed as effect on conversion of dTDP to dTMP by luciferin/luciferase reporter gene based assay. Background: Reporter assays use an easily measured gene product as a stand-in for the process of interest.
A further series concerns Streptococcus pneumoniae. As to the kind of experiment: Antimicrobial activity against Streptococcus pneumoniae by broth microdilution method. Format: functional. Put shortly:
as §2

A further series relates to Streptococcus pyogenes. In words: Antimicrobial activity against Streptococcus pyogenes by broth microdilution method. The class given is functional. In a few lines:
as §2

In the next series the test system is Candida albicans. In words: Toxicity against Candida albicans. Format: organism-based.
A short description of series [9]: Partition coefficient, log D of the compound at pH 7.4 by shake flask method. The following applies: octanol/water.
For the next series, the system named is Enterococcus faecium. In words: Antimicrobial activity against linezolid-resistant Enterococcus faecium by broth microdilution method. The class given is functional. In a few lines:
as §1

In brackets after ≈: the same amount, converted by molar mass. Some results are limits rather than exact numbers.

For `Cc1cn([C@H]2CCCN([C@H](CC(C)(C)C)c3ccc(C(=O)O)c(Oc4cccc(Br)c4)c3)C2)c(=O)[nH]c1=O`, the Activity in the series on Staphylococcus aureus [1] came to 150 mg/kg. For the same molecule, in series [2], the MCC is more than 64 µg/mL. Moreover, the half-inhibitory concentration (IC50) is 62000 nM at Thymidylate kinase, 0.2 nM in series [3] and 0.8 nM in series [8]. Also, the NOAEL in series [4] amounted to 800 mg/kg/day. Also, the MIC against Staphylococcus aureus [5] was found to be 0.25 µg/mL (≈ 0.428 µM); in series [6], 2 µg/mL (≈ 3.42 µM); in the series with Enterococcus faecalis, 1 µg/mL (≈ 1.71 µM); against Staphylococcus aureus [7], 0.25 µg/mL (≈ 0.428 µM); in the series with Streptococcus pneumoniae, 0.02 µg/mL (≈ 0.0342 µM); against Streptococcus pyogenes it was 0.08 µg/mL (≈ 0.137 µM). Also, the results for the MIC against Candida albicans and with Enterococcus faecium were more than 64 µg/mL and 0.25 µg/mL (≈ 0.428 µM), respectively. Moreover, the logD in [9] was determined as 1.1.

`C[C@H]1COc2c(N3CCN(C)CC3)c(F)cc3c(=O)c(C(=O)O)cn1c23.C[C@H]1COc2c(N3CCN(C)CC3)c(F)cc3c(=O)c(C(=O)O)cn1c23.O` [LEVOFLOXACIN]: the Activity with Staphylococcus aureus [1] worked out at 40 mg/kg.

Consider `Cc1cn([C@H]2CCCN([C@H](C)c3ccc(C(=O)O)c(Oc4cccc(Cl)c4)c3)C2)c(=O)[nH]c1=O`, for which the MCC in [2] was more than 64 µg/mL. The IC50 was 150000 nM at Thymidylate kinase, 0.3 nM in series [3] and 2.5 nM in series [8]. In addition, the MIC was 8 µg/mL (≈ 16.5 µM) with Staphylococcus aureus [5], 4 µg/mL (≈ 8.27 µM) in the series on Staphylococcus aureus [7], 0.1 µg/mL (≈ 0.207 µM) against Streptococcus pneumoniae and more than 64 µg/mL against Candida albicans. In [9], this molecule had a logD of -0.26.

As to `CCCCC[C@H](c1ccc(C(=O)O)c(Oc2cccc(Br)c2)c1)N1CCC[C@H](n2cc(C)c(=O)[nH]c2=O)C1`, the MCC in [2] was more than 64 µg/mL. The figures for the IC50 (on Thymidylate kinase; in series [3]; in [8]) were 32000 nM, less than 0.1 nM and 0.5 nM, respectively. Further, the MIC against Staphylococcus aureus [5] was determined as 0.1 µg/mL (≈ 0.171 µM); in series [6], 0.5 µg/mL (≈ 0.855 µM); against Enterococcus faecalis it was 0.06 µg/mL (≈ 0.103 µM); in the series with Staphylococcus aureus [7] it was 0.25 µg/mL (≈ 0.428 µM); against Streptococcus pneumoniae, 0.01 µg/mL (≈ 0.0171 µM); against Streptococcus pyogenes, 0.04 µg/mL (≈ 0.0684 µM). In addition, the MIC was more than 64 µg/mL against Candida albicans and 0.25 µg/mL (≈ 0.428 µM) in the series with Enterococcus faecium. In addition, in series [9], the log distribution coefficient (logD) was determined as 1.1.

With `CCC(C)(C)C[C@H](c1ccc(C(=O)O)c(Oc2cccc(Cl)c2)c1)N1CCC[C@H](n2cc(C)c(=O)[nH]c2=O)C1`, the MCC in series [2] was more than 64 µg/mL. The IC50 at Thymidylate kinase turned out to be 43400 nM; in [3], 0.3 nM; in series [8], 1 nM. Further, the MIC against Staphylococcus aureus [5] was 0.1 µg/mL (≈ 0.18 µM); in the series on Staphylococcus aureus [7] it was 0.25 µg/mL (≈ 0.451 µM); in the series on Streptococcus pneumoniae, 0.05 µg/mL (≈ 0.0902 µM); in the series on Candida albicans, more than 64 µg/mL. In addition, the logD in series [9] came to 1.4.

A word on the IC50: it is the concentration that inhibits the measured activity by half. The term NOAEL denotes the highest tested level that showed no adverse finding. As usually defined, the logD is lipophilicity at a set pH, counting ionised and neutral species. A high value points to higher lipophilicity.
